Experimental data taken from ChEMBL document CHEMBL3390837, “Bridged tetrahydroisoquinolines as selective NADPH oxidase 2 (Nox2) inhibitors” (Medchemcomm, 2013).

Legend:
[1] = biological target: T1, NADPH oxidase 2 (Homo sapiens, UniProt P04839); experiment: Inhibition of full length human NOX2 transfected in COS 22 cells assessed as inhibition of Phorbol 12-myristate 13-acetate-stimulated ROS generation by chemiluminescence assay; assay type: cell-based
T1 sequence (P04839 whole entry): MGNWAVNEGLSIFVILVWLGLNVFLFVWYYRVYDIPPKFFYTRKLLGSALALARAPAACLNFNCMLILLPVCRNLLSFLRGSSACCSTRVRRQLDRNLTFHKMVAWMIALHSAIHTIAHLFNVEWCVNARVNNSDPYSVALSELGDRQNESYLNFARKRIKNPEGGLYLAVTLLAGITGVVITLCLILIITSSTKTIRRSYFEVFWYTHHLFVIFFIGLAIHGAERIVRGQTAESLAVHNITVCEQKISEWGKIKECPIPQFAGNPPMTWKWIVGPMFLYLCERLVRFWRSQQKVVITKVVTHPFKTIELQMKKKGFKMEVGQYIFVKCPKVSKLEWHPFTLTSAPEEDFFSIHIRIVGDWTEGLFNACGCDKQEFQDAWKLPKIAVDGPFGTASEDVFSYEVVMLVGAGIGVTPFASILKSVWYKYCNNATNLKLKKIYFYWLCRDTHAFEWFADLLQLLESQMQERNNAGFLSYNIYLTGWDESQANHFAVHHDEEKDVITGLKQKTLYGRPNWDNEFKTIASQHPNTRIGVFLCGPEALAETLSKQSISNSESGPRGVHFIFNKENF
Procedure, shortened: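 COS-Nox2 (COS-7 stably expressing human p22phox, Nox2, p47phox, p67phox) plated in OPTIMEM at 2.5 x 10³ cells/well; 10 min at 37 °C in PBS with L-012, then stimulated with 5 µM PMA; luminescence followed over time; superoxide specificity checked with SOD 150 U/mL. IC50 by three-parameter non-linear fit, Hill slope 1, top/bottom fixed 100/0.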

[2] = biological target: T2, NADPH oxidase 4 (Homo sapiens, UniProt Q9NPH5); experiment: Inhibition of full length human NOX4 transfected in COS 22 cells assessed as inhibition of ROS generation by measuring H2O2 production by fluorescence assay
T2 sequence (Q9NPH5 whole entry): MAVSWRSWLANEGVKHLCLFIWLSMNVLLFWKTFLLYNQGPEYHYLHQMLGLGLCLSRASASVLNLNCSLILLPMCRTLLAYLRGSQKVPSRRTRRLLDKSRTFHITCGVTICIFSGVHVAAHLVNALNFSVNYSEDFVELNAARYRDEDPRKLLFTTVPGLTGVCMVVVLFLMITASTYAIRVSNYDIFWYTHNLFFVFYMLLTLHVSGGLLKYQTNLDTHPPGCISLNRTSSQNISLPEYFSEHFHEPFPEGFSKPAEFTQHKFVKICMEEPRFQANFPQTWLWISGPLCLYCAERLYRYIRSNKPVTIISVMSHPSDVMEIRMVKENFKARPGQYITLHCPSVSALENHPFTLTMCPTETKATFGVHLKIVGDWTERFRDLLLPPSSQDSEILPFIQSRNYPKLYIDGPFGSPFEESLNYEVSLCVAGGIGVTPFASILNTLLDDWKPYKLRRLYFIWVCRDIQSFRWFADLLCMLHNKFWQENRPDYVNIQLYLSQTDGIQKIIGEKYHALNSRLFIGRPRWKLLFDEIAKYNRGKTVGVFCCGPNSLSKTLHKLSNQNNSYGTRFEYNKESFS

[3] = biological target: T1, NADPH oxidase 2; experiment: Inhibition of full length human NOX2 transfected in COS 22 cells assessed as inhibition of Phorbol 12-myristate 13-acetate-stimulated ROS generation by measuring H2O2 production by fluorescence assay in presence of superoxide dismutase; assay type: cell-based
Procedure, shortened: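 Intact COS-Nox2 cells in Hepes pH 7.4 buffer with 0.1 mM Amplex Red, 0.32 U/ml HRP and 150 U/mL SOD, drug 15 min at 37 °C; started with 5 µM PMA; fluorescence monitored 1 h at 37 °C; rate as RFU/min minus unstimulated cells; % of vehicle control.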

[4] = biological target: T3, NADPH oxidase 5 (Homo sapiens, UniProt Q96PH1); experiment: Inhibition of full length human NOX5 transfected in HEK cells assessed as inhibition of ionomycin-stimulated ROS generation by chemiluminescence assay; assay type: cell-based, HEK293
T3 sequence (Q96PH1 whole entry): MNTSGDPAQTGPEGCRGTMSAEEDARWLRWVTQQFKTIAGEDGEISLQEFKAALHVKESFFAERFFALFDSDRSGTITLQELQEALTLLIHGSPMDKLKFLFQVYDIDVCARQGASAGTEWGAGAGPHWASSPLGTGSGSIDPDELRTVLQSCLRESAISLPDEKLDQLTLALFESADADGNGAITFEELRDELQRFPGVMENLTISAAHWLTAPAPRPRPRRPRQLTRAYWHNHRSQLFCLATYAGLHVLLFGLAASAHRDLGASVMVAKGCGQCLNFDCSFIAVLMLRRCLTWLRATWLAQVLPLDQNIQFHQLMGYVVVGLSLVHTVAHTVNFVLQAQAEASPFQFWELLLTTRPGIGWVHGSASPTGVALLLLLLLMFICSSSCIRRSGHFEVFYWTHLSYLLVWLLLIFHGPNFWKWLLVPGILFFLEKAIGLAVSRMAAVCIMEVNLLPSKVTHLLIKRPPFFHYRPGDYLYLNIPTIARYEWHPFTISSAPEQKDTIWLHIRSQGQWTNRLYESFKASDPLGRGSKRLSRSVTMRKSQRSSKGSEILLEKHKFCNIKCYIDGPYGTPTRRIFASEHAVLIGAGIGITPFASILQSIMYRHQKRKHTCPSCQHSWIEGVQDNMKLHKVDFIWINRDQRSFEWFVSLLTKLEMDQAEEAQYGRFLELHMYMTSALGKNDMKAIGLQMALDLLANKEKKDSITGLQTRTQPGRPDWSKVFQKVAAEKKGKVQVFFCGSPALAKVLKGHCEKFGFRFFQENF
Procedure, shortened: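 HEK-Nox5 cells at 5 × 10⁴ cells/well in OPTIMEM, 10 min at 37 °C in PBS with L-012, then stimulated with 1 µM PMA/0.1 µM ionomycin; luminescence over time; SOD 150 U/mL used to confirm superoxide specificity. IC50 by three-parameter fit, Hill slope 1, top/bottom fixed 100/0.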

[5] = biological target: T4, NADPH oxidase 1 (Homo sapiens, UniProt Q9Y5S8); experiment: Inhibition of full length human NOX1 transfected in COS 22 cells assessed as inhibition of constitutive ROS generation by chemiluminescence assay
T4 sequence (Q9Y5S8 whole entry): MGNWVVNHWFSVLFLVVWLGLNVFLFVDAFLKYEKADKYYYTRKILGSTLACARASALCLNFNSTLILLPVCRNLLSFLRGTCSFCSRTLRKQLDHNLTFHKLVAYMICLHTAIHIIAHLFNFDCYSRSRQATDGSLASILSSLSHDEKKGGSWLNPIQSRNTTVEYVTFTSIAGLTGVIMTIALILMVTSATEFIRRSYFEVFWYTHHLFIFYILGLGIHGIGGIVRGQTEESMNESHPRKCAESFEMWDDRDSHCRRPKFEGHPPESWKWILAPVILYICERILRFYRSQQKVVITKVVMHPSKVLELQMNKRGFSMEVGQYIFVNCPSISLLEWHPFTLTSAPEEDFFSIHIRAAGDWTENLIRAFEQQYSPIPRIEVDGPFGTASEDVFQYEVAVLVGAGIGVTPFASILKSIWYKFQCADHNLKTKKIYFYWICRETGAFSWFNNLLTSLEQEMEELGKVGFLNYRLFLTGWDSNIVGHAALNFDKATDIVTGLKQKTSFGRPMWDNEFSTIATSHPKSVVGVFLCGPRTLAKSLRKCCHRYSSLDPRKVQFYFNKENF

[6] = biological target: Xanthine dehydrogenase/oxidase (Bos taurus, UniProt P80457); experiment: Inhibition of bovine milk xanthine oxidase assessed as hypoxanthine-stimulated ROS generation by measuring H2O2 production at 25 to 50 uM by fluorescence assay; conditions: cattle
Xanthine dehydrogenase/oxidase, sequence (P80457 whole entry): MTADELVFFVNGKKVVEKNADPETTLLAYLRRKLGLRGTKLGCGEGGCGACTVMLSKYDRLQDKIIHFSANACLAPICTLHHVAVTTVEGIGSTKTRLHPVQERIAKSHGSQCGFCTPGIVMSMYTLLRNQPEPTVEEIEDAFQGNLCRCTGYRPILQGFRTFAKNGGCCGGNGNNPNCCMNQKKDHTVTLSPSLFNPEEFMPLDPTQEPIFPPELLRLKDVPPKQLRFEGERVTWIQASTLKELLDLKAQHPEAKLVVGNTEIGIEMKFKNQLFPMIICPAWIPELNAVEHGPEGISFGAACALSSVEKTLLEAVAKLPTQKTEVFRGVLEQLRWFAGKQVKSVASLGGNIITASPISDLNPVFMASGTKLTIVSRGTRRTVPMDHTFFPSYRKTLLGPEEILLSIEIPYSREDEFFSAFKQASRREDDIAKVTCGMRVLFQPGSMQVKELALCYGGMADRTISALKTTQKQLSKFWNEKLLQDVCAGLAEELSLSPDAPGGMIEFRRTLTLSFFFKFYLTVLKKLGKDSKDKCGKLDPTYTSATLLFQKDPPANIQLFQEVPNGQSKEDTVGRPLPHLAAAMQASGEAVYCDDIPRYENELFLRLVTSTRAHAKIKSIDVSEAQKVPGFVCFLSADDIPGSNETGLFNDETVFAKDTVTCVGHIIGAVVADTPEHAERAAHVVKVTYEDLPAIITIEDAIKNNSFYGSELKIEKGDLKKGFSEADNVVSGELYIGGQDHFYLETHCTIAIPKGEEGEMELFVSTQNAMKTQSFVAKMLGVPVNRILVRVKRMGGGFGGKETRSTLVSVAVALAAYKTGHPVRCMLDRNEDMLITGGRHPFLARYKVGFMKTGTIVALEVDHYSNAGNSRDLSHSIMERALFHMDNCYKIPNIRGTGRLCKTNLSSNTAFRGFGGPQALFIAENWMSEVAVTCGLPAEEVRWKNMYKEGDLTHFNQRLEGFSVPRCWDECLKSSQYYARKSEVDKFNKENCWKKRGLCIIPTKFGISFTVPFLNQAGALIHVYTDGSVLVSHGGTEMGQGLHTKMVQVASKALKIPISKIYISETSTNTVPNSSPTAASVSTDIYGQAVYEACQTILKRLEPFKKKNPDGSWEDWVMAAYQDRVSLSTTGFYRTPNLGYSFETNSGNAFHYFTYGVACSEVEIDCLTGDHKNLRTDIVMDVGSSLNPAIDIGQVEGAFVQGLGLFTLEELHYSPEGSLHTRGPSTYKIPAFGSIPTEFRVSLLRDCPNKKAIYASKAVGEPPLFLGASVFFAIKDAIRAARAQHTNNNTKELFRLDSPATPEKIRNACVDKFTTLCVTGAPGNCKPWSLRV

[7] = Cytotoxicity against african green monkey COS7 cells expressing human p22phox assessed as cell viability at 25 to 50 uM after 15 mins by luminogenic assay; assay type: cell-based; conditions: chlorocebus aethiops, cos-7, 0.25 h
Procedure, shortened: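 COS-22 cells plated at 2.5 x 10³ cells/well in OPTIMEM, exposed 15 min to compounds at various concentrations; dead-cell protease release read with luminogenic AAF peptide substrate, signal before and after digitonin used to derive % dead; reported as % live cells (100 − % dead) per well.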

| Compound | IC50 ([1]; read-out: IC50) | IC50 ([2]; read-out: IC50) | IC50 ([3]; read-out: IC50) | IC50 [4] | IC50 ([5]; read-out: IC50) | inhibition (INH) [6] | IC50 ([2]; cos 22) | IC50 ([5]; cos 22) | Activity [7] | IC50 ([1]; cos 22) | IC50 ([3]; cos 22) |
| --- | --- | --- | --- | --- | --- | --- | --- | --- | --- | --- | --- |
| C=C(C)C[C@H]1[C@H]2c3c(-c4ccc(Cl)c(Cl)c4)cccc3[C@H](CC2(C)C)N1Cc1ccc2c(c1)OCO2 (racemic) | > 100 µM |  | > 100 µM | > 100 µM | > 100 µM | Not Active | Not Active |  |  |  |  |
| [Cl-].c1ccc2c(c1)[I+]c1ccccc1-2 [DIPHENYLENEIODONIUM CHLORIDE] |  |  |  |  |  | Not Active |  |  |  |  |  |
| C=C(C)C[C@H]1[C@H]2c3c(Br)cccc3[C@H](CC2(C)C)N1Cc1ccc2c(c1)OCO2 (racemic) | 88 µM | > 100 µM | 40 µM | > 100 µM | > 100 µM | Not Active |  |  |  |  |  |
| C=C(C)C[C@H]1[C@H]2c3c(-c4ccc(Cl)c(Cl)c4)cccc3[C@H](CC2(C)C)N1CCCCC (racemic) | > 100 µM | > 100 µM | 79 µM | > 100 µM | > 100 µM | Not Active |  |  |  |  |  |
| C=C(C)C[C@H]1[C@H]2c3c(Br)cccc3[C@H](CC2(C)C)N1S(=O)(=O)c1ccc(F)cc1 (racemic) | > 100 µM |  | > 100 µM | > 100 µM | > 100 µM | Not Active | Not Active |  |  |  |  |
| C=C(C)C[C@H]1[C@H]2c3c(Br)cccc3[C@H](CC2(C)C)N1S(C)(=O)=O (racemic) | > 100 µM | > 100 µM | 27 µM | > 100 µM |  | Not Active |  | Not Active |  |  |  |
| C=C(C)C[C@H]1[C@H]2c3c(Br)cccc3[C@H](CC2(C)C)N1Cc1ccnc2ccccc12 (racemic) | > 100 µM |  | > 100 µM | > 100 µM | > 100 µM | Not Active | Not Active |  |  |  |  |
| C=C(C)C[C@@H]1N[C@H]2CC(C)(C)[C@@H]1c1c(-c3cccnc3)cccc12 (racemic) |  |  |  |  |  | Not Active |  |  |  | Not Active | Not Active |
| C=C(C)C[C@H]1[C@H]2c3c(Br)cccc3[C@H](CC2(C)C)N1Cc1c[nH]c2ccccc12 (racemic) | > 100 µM |  | > 100 µM | > 100 µM | > 100 µM | Not Active | Not Active |  |  |  |  |
| C=C(C)C[C@@H]1N[C@H]2CC(C)(C)[C@@H]1c1ccccc12 (racemic) | > 100 µM |  | > 100 µM | > 100 µM | > 100 µM | Not Active | Not Active |  |  |  |  |

Now from value to compound, other results behind:

| IC50 ([1]; read-out: IC50) | IC50 ([2]; read-out: IC50) | IC50 ([3]; read-out: IC50) | IC50 [4] | IC50 ([5]; read-out: IC50) | inhibition (INH) [6] | IC50 ([2]; cos 22) | IC50 ([5]; cos 22) | Compound | Activity [7] | IC50 ([1]; cos 22) | IC50 ([3]; cos 22) |
| --- | --- | --- | --- | --- | --- | --- | --- | --- | --- | --- | --- |
| 68 µM | > 100 µM | 51 µM | 79 µM | > 100 µM | Not Active |  |  | C=C(C)C[C@H]1[C@H]2c3c(Br)cccc3[C@H](CC2(C)C)N1Cc1cccc(F)c1 (racemic) |  |  |  |
| 68 µM | > 100 µM | 30 µM | 50 µM | > 100 µM | Not Active |  |  | C=C(C)C[C@H]1[C@H]2c3ccccc3[C@H](CC2(C)C)N1Cc1cccc(F)c1 (racemic) |  |  |  |
| 31 µM | > 100 µM | 78 µM | 18 µM | 32 µM | Not Active |  |  | CC(C)C[C@@H]1N[C@H]2CC(C)(C)[C@@H]1c1c(Br)cccc12 (racemic) | Non-toxic |  |  |
| 20 µM | > 100 µM | 20 µM | > 100 µM | > 100 µM | Not Active |  |  | C=C(C)C[C@H]1[C@H]2c3c(Br)cccc3[C@H](CC2(C)C)N1CCCCC (racemic) |  |  |  |
| 48 µM | > 100 µM | 12 µM | 31 µM | > 100 µM | Not Active |  |  | C=C(C)C[C@H]1[C@H]2c3c(Br)cccc3[C@H](CC2(C)C)N1Cc1cc(C)on1 (racemic) |  |  |  |
| 38 µM |  | 32 µM | > 100 µM | > 100 µM | Not Active | Not Active |  | C=C(C)C[C@H]1[C@H]2c3c(Br)cccc3[C@H](CC2(C)C)N1Cc1cccs1 (racemic) |  |  |  |
| 9 µM | > 100 µM | 64 µM | 14 µM | > 100 µM | Not Active |  |  | C=C(C)C[C@@H]1N[C@H]2CC(C)(C)[C@@H]1c1c(-c3ccc(Cl)c(Cl)c3)cccc12 (racemic) |  |  |  |
